Screens as filed in PubChem.
Beta apoptosis: beta cell apoptosis inhibition; 0.8% of 300,000 active; protection from apoptosis, % (concentration not given with the values); AID 435005; INS-1E cytokine-induced death, ATP luminescence, 48 h; percent of positive-control rescue, neutral wells zero;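 active = Every replicate reaches about 75%, or at least half do and their mean reaches it too, limit read from the data; inconclusive = At least half of replicates reach the limit but their mean does not; inactive = Under half of replicates reach the limit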;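 also: higher means more ATP so stronger rescue from cytokine killing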
PfHsp90 set2: growth inhibition of yeast expressing Plasmodium Hsp90; AID 504621; inhibition, % at 9.4 µM; 0.32% of 310,000 active; S. cerevisiae expressing PfHsp90, BacTiter-Glo ATP, 48 h; yeast lacking PDR1 and PDR3 efflux regulators;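 active = every replicate shows inhibition above about 80%, whatever the replicate mean, limit read from the data; inconclusive = mean inhibition reaches the set limit but some replicate falls short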
HIF act: HIF pathway transcriptional activation | U2OS HRE-luciferase reporter, luminescence; normalized: DMSO 0%, desferrioxamine 100% | AID 1910 | 0.32% of 300,000 active | activation, % at 7.5 µM (by protocol);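 active = mean activation of at least 10% of the iron chelator positive control signal, with at least half of replicates also reaching 10%; inconclusive = mean and replicate majority disagree about reaching 10%; inactive = mean and most replicates under 10%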
CSC inhib: blocks cancer stem cells; 1.1% of 300,000 active; inhibition, % at 7.5 µM; AID 2717; cancer stem cell-like cells viability, luminescence; in the data active = inhibition above about 75%; inconclusive = no clear call, values can overlap the other calls; tested in HMLE shEcad cells
SKKanGAS inh: inhibitors of SKKanGAS S. pyogenes growth in kanamycin (SK-promoter or general growth effect); BacTiter-Glo, 6 h; inhibition, % at 7.5 µM; 1.3% of 300,000 active; AID 1662;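 active = mean replicate score, as percent of positive control median, at least 50; inconclusive = mean below 50 but one replicate at or above 50; inactive = mean and every replicate below 50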;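 also: strain carries kanamycin resistance gene driven by streptokinase promoter and grows in 40 µg/ml kanamycin; loss of luminescence reflects streptokinase promoter inhibition or plain growth inhibition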
T cruzi inh: blocks replication of Trypanosoma cruzi; T. cruzi beta-gal in NIH3T3, luminescence, 90 h; inhibition, % (test concentration not listed); 1.4% of 300,000 active; AID 1885;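 active = mean inhibition across valid replicates above about 55%, limit read from the data; inconclusive = mean below that limit but half or more replicates reach it; inactive = mean below it, under half of replicates reach it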;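 also: signal also drops with host cell toxicity which is not excluded here; higher percent means less beta-gal luminescence so fewer parasites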
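System: NIH/3T3 fibroblasts plus reporter T. cruzi. Medium: DMEM plus 2% FBS. Probe or stimulus: 5000 reporter trypomastigotes per well. Compound: single 50 nL compound addition per well in DMSO. Incubation: co-culture of at least 90 h after 3 h attachment. Detection: GalScreen β-gal luminescence, detergent lysis, 60 min. Evaluation: parasite load inhibition, %.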
Each line names hits and unclear results; the compound was inactive in the other large screens. A selection: hits, their analogues and other compounds. The true share with any hit is near 3.6%.

Cc1ccc(C)c(N(CC(=O)N/N=C/c2ccc(-c3ccc([N+](=O)[O-])cc3)o2)S(=O)(=O)c2ccccc2)c1	T cruzi inh 72
CC(C)OCCCNC(=O)c1cc(S(=O)(=O)N2CCc3ccccc32)cn1C	none
O=C(Nc1ccccc1)c1sccc1Oc1ccc([N+](=O)[O-])cc1F	T cruzi inh 63 (no result: CSC inhib)
COc1ccc(S(=O)(=O)Nc2cc(SCC(=O)O)c(O)c3ccccc23)cc1	Beta apoptosis 94
COc1ccccc1/C=N\NC(=O)c1c(C)nc2ccc(Cl)cn12	none
COc1cc(Cl)c(C)cc1NC(=O)CN1C(=O)C2CCCCC2C1=O (stereo not drawn)	none (no result: HIF act, CSC inhib, SKKanGAS inh, T cruzi inh)
CCc1cc(CNC(=O)C2CCC(=O)N(CCc3cccc(F)c3)C2)on1 (stereo not drawn)	none (no result: Beta apoptosis, CSC inhib)
O=C(CN1C(=O)c2ccc(Br)cc2C1=O)NCC1CCCO1 (stereo not drawn)	none
CCCN1CCC(NC(=O)Cc2ccc(C)cc2)CC1	none
CCCCNC(=S)N=Nc1c(O)n(Cc2ccccc2)c2ccccc12	CSC inhib 80
Cc1cc(C(=O)N2CCc3c([nH]c4ccccc34)C2c2cccc(Cl)c2)nn1C (stereo not drawn)	T cruzi inh 56
Oc1ccccc1/C=N/Nc1ncc(Br)cn1	Beta apoptosis 87, HIF act 34
Cc1cc(/C=C2\SC(=S)NC2=O)c(C)n1-c1ccc(O)cc1	PfHsp90 set2 97, SKKanGAS inh 100
COC1OC2COC(c3ccccc3)OC2C(OC(C)=O)C1OC(C)=O (stereo not drawn)	none (no result: Beta apoptosis, HIF act, CSC inhib, SKKanGAS inh, T cruzi inh)
O=C(Nc1ccc(C(O)(C(F)(F)F)C(F)(F)F)cc1)c1ccc(Cl)c([N+](=O)[O-])c1	CSC inhib 87.2
CC(=NNc1nc2ccccc2o1)c1ncccn1	PfHsp90 set2 126 (no result: Beta apoptosis, HIF act, CSC inhib, SKKanGAS inh, T cruzi inh)
O=C(Nc1nnc(SCCC2OCCO2)s1)C1CC(=O)N(c2ccccc2)C1 (stereo not drawn)	none
CC12CCC(C(=O)N3CCN(C(c4ccccc4)c4ccccc4)CC3)(OC1=O)C2(C)C (stereo not drawn)	T cruzi inh 56
Cc1ccccc1N1CCN(S(=O)(=O)c2nnc(NC(=O)c3ccc(F)cc3)s2)CC1	none
CC(=O)OCCN1CCN(C(=O)CN2C(=O)NC(c3ccccc3)(c3ccccc3)C2=O)CC1	none
C/C(=N\N1C(=O)c2ccccc2NC1c1ccccc1)c1ccccc1O (stereo not drawn)	Beta apoptosis 87.2, T cruzi inh 65.6
Cc1cc(Cl)n2c(nc3ccccc32)c1C#N	T cruzi inh 71 (no result: Beta apoptosis, PfHsp90 set2, CSC inhib)
COc1ccc(Nc2nc(N)nc(CSC(=S)N3CCCCC3C)n2)cc1 (stereo not drawn)	none
COc1nc(N=C(N)N)nc2ccc(C)cc12	none (no result: PfHsp90 set2, CSC inhib)
COc1ccc(-c2noc(CNC(=O)c3ccc4c(c3)OCO4)n2)cc1OC	none
CC1CCc2nc3ccccc3c(C(=O)OCC(=O)NC3CCS(=O)(=O)C3)c2C1 (stereo not drawn)	none
CN(C)S(=O)(=O)c1ccc(NC(=O)N2CCN(c3cccc(C(F)(F)F)c3)CC2)cc1	T cruzi inh 55
CCOc1ccc(CSC(=N)N)cc1Cl	none
COc1cccc(C2=NN(C(=O)c3cccs3)C(O)(C(F)(F)F)C2)c1 (stereo not drawn)	none
Cc1cc(/C=C(\C#N)C(=O)Nc2ccc(F)cc2)c(C)n1-c1ccc(N2CCOCC2)c([N+](=O)[O-])c1	none
CCCNCC1C(Oc2ccc(Cl)cc2Cl)C(=O)N1c1cccc(C)c1C (stereo not drawn)	CSC inhib 80.7, T cruzi inh 62.3
CCOC(=O)/C(=C\c1cccnc1)C(=O)c1cc(C(C)=O)c(Nc2ccccc2)s1	Beta apoptosis 105.0, PfHsp90 set2 103.3, CSC inhib 97.0
COc1ccc(/C=C/C(=O)OCCCN(C)C)cc1	T cruzi inh 57.5
CSc1ccc(C2c3[nH]c4ccccc4c3CCN2C(=O)c2cc(C)n(C)n2)cc1 (stereo not drawn)	none (no result: PfHsp90 set2)
Cc1nc(Nc2nc(-c3ccccc3)cc(=O)[nH]2)nc2ccccc12	SKKanGAS inh 82 (no result: CSC inhib)
O=c1cc(-c2ccc([N+](=O)[O-])cc2)nc2cc(-c3ccc(F)cc3)[nH]n12	SKKanGAS inh 67.5
COC(=O)C1=C(C)N(Cc2ccccc2)C(=NCCc2c[nH]c3ccccc23)N[C@H]1c1cccc(F)c1	CSC inhib 122.9 (no result: HIF act, SKKanGAS inh, T cruzi inh)
CN=Cc1nc(-c2ccccc2)oc1O	none
O=C(Nc1nc2cc3c(cc2s1)OCCO3)c1ccc([N+](=O)[O-])o1	SKKanGAS inh inconclusive, T cruzi inh 59
O=C1OC2(c3ccccc31)c1cc(I)c(O)c(I)c1Oc1c2cc(I)c(O)c1I	none (no result: PfHsp90 set2, HIF act, SKKanGAS inh, T cruzi inh)
Cc1ccc(C(CC(=O)O)C2CCOC(C)(C)C2)cc1 (stereo not drawn)	HIF act 42 (no result: Beta apoptosis, CSC inhib)
CCOC(=O)c1nn(-c2ccccc2C)c(=O)cc1OCC(=O)Nc1cccc(OC)c1	none
CC(Oc1ccc(Cl)cc1Cl)c1nc(-c2ccc(NC(=O)c3cccnc3)cc2)no1 (stereo not drawn)	Beta apoptosis 101 (no result: PfHsp90 set2)
CC(=O)Nc1ccc(NC(=O)C(C)OC(=O)C2(c3ccc(Cl)cc3)CCCC2)cc1 (stereo not drawn)	none
Cc1ccc(CC(=O)Nc2ncc([N+](=O)[O-])s2)cc1	T cruzi inh 69
Oc1c(N=NC(=S)Nc2ccccc2F)c2ccccc2n1Cc1ccccc1	SKKanGAS inh inconclusive (no result: CSC inhib)
O=C(c1ccccc1)N1N=C(c2ccccc2)CC1c1ccccc1O (stereo not drawn)	none
CNC(=O)C1CC(=O)N(c2ccc(OCC(=O)N3CCCC3)cc2)C1 (stereo not drawn)	HIF act 28.6 (no result: CSC inhib)
CC1(C)CC(NC(=S)Nc2ccc([N+](=O)[O-])cc2)CC(C)(C)N1	none (no result: PfHsp90 set2)
COc1cccc(NC(=O)c2nc(S(C)(=O)=O)ncc2Cl)c1	CSC inhib 113
Cc1cc(N/N=C/c2cccc(Br)c2)nc2ccccc12	SKKanGAS inh 90.8
COC(=O)c1ccc2c(=O)n(Cc3ccc(C(=O)NCCCN4CCC(C)CC4)cc3)c(=S)[nH]c2c1	none
COc1ccc(N(CC(=O)Nc2ccccc2C(N)=O)S(=O)(=O)c2ccc(C)c([N+](=O)[O-])c2)cc1	none
COCCNC(=O)CN(Cc1cccs1)C(=O)CCC(=O)Nc1nccs1	none (no result: Beta apoptosis)
O=C(Nc1ccc(S(=O)(=O)Nc2ncccn2)cc1)c1ccc(N2CCCC2=O)cc1	none
O=C(NC1CCCCC1)C1CC(=O)N(c2ccccc2)C1 (stereo not drawn)	none (no result: CSC inhib)
CCCn1c(C(CO)Nc2nc(C)cs2)nc2ccccc21 (stereo not drawn)	none
CC(C)[C@H](NC(=O)OCc1ccccc1)C(=O)OCC(=O)N1C(C)CCCC1C (stereo partly drawn)	none (no result: Beta apoptosis, HIF act, CSC inhib, SKKanGAS inh, T cruzi inh)
CCOc1nc(-c2ccccc2Cl)nc2ccccc12	none
Cc1ccc(N2C(=O)C3C4C=CC(CNC(=S)N5CCN(c6ccccn6)CC5)(O4)C3C2=O)cc1 (stereo not drawn)	PfHsp90 set2 104
O=C(NCc1ccco1)c1nc2ccccc2s1	none (no result: PfHsp90 set2)
